# Measurements taken from PMC7953430 (Chemical Science, 2020).
# Where “and” joins values, the source holds several entries; their conditions need not be identical. Equal entries are not always repeated. Where two headings read alike, the source gives them in different places.
# How the values were obtained:
# [1] = Solubility in high ionic strength solvents; type: physicochemical; conditions: DPBS, media
# [2] = test system: SK-MEL-28 human skin melanoma cells; experiment: Resazurin; type: cell-based
# [3] = aerated MeCN; cited from earlier work
# [4] = Singlet oxygen sensitization quantum yield; type: physicochemical; conditions: PF6 salts; for ΦΔ singlet oxygen quantum yield: air-saturated MeCN, excitation wavelength in brackets; for 1O2 quantum yield ΦΔ: MeCN
# Outline: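 ΦΔ was measured from ¹O₂ emission near 1276 nm, relative to [Ru(bpy)₃](PF₆)₂ (ΦΔ = 0.56 in aerated MeCN). Samples were 5–20 μM PF₆⁻ salts in air-bubbled, CaH₂-distilled MeCN. Excitation was at the longest wavelength maximising 1268 nm emission. Absorbance and refractive index corrections were applied, in triplicate.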
# [5] = test system: SK-MEL-28 cells; experiment: Sulforhodamine B; type: cell-based, human; conditions: SRB, hypoxia, across light treatments
# [6] = test system: SK-MEL-28 cells; experiment: NIR 733 nm photocytotoxicity, normoxia; type: cell-based, human; conditions: read-out: EC50 with 733 nm light, 100 J cm^–2, 5 mW cm^–2
# Outline: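 Normoxic SK-MEL-28 monolayers in 384-well plates were illuminated with a 733 nm laser through a frontal diffuser (5 mW cm⁻², 100 J cm⁻²), with sham-treated dark controls. Viability was read by resazurin and EC50 was taken from the dose–response curve.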
# [7] = test system: SK-MEL-28 cells; experiment: Resazurin; type: cell-based, human
# Outline: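 SK-MEL-28 cells were equilibrated at 1% O₂ for 2–3 h before dosing and kept hypoxic for at least 16 h. During illumination plates were sealed with qPCR films (about 20 °C, ≤1.5 h). Light was cool white (400–700 nm), green (523 nm) or red (633 nm) at 20 mW cm⁻² to 100 J cm⁻². Cells recovered in normoxia before the resazurin read. PI was dark EC50/light EC50.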
# [8] = test system: female C57BL/6J mice; experiment: Maximum tolerated dose in mice; type: in vivo; conditions: ip doses above 100 mg kg^–1 (100, 125, 200); behaviour resolved after 2 h
# [9] = test system: SK-MEL-28 cells; experiment: Os-4T interassay repeats, resazurin, hypoxia; type: cell-based, human
# Outline: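 Hypoxic (1% O₂) SK-MEL-28 phototoxicity was read by resazurin across repeats under three light conditions. Repeat 0 was run in 96-well plates; repeats 1–5 were run within a month in 384-well plates. Plate maps, pipette tips and seed stock (repeats 4–5) were varied, and overhead lights were off in repeat 5. Cells were at passages 10–15, with three replicates per repeat.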
# [10] = test system: SK-MEL-28 cells; experiment: Os-4T interassay repeats, resazurin, normoxia; type: cell-based, human
# [11] = test system: SK-MEL-28 cells; experiment: NIR 753 nm photocytotoxicity on Modulight ML8500; type: cell-based, human; conditions: 10 μM, 300 mW cm^–2, 200*2 (≥400) J cm^–2, resazurin
# Outline: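 SK-MEL-28 wells were illuminated one by one with a 753 nm laser at a constant 300 mW cm⁻² over 0–400 J cm⁻², at 37 °C and 5% CO₂. Viability was read by resazurin relative to dark wells, in triplicate.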
# [12] = test system: SK-MEL-28 human amelanotic melanoma cells; experiment: External validation; type: cell-based; conditions: SK-MEL-28, external validation
# Outline: (§1)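 SK-MEL-28 and B16-F10 cells (B16-F10 grown in DMEM) in log phase were seeded and dosed with 1 nM–300 μM test compound diluted in DPBS (<1.2% v/v DMSO). Plates were irradiated 15–22 h after dosing with broadband projector visible light or a red 630 nm LED panel (33–40 mW cm⁻², 100 J cm⁻²). Resazurin was read at 48 h (530/620 nm). PI was dark EC50/light EC50.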
# [13] = test system: B16-F10 murine melanotic melanoma cells; experiment: External validation; type: cell-based
# Outline: as §1
# [14] = read-out: EC50 ± SEM Dark, normoxia 18.5–21% O2, no light
# [15] = read-out: visible EC50, normoxia, visible light 100 J cm^–2
molecule,measurement,setting,value
"[Cl-].[Cl-].[Os+2].c1cnc2c(c1)ccc1cccnc12.c1cnc2c(c1)ccc1cccnc12.c1cnc2c(c1)ccc1cccnc12 [[Os(phen)3]Cl2, reference compound]",solubility in high ionic strength solvents,[1],> 300 µM
same,PI regardless of wavelength,"[2]; normoxia, visible, green or red",2–4
same,EC50,[2]; [14],158000 nM
F[P-](F)(F)(F)(F)F.F[P-](F)(F)(F)(F)F.[Ru+2].c1ccc(-c2ccccn2)nc1.c1ccc(-c2ccccn2)nc1.c1ccc(-c2ccccn2)nc1 [[Ru(bpy)3](PF6)2],ΦΔ singlet oxygen quantum yield (standard),[3],0.56
[Os(phen)2(IP)]^2+ [Os-0T],ΦΔ singlet oxygen quantum yield,[4],0.43 [473]
[Os(phen)2(IP-1T)]^2+ [Os-1T],ΦΔ singlet oxygen quantum yield,[4],0.42 [473]
[Os(phen)2(IP-2T)]^2+ [Os-2T],ΦΔ singlet oxygen quantum yield,[4],0.49 [472]
same,EC50,[2]; [14],35700 nM
[Os(phen)2(IP-3T)]^2+ [Os-3T],1O2 quantum yield ΦΔ,[4],51%
same,ΦΔ singlet oxygen quantum yield,[4],0.51 [525]
same,PI Green,"[2]; normoxia, dark EC50/green 523 nm EC50",103
same,PI Visible (phototherapeutic index),"[2]; normoxia, dark EC50/visible EC50",369
same,EC50,[2]; [15],153 nM
[Os(phen)2(IP-4T)]^2+ [Os-4T],"total growth inhibition (TGI), light-treated samples",[5],140 to 170 nM
same,1O2 quantum yield ΦΔ,[4],95%
same,ΦΔ singlet oxygen quantum yield,[4],0.95 [525]
same,EC50,[6],803 nM
same,PI Green,"[7]; hypoxia 1% O2, dark EC50/green EC50",91 and > 90
same,PI Visible,"[7]; hypoxia 1% O2, dark EC50/visible EC50",> 90
same,EC50,"[7]; read-out: light EC50 values in hypoxia, hypoxia 1% O2, across visible, green, red light",651 to 835 nM
same,observed clinical toxicity,[8],mild toxicity
same,PI range across repeats and three light conditions,[9]; hypoxia 1% O2,32 to 167
same,average hypoxic PI across the three light conditions,"[9]; hypoxia 1% O2, repeat 3 excluded",90
same,EC50,"[2]; read-out: EC50 with green light, normoxia, green 523 nm, 100 J cm^–2",1 nM
same,EC50,"[2]; read-out: EC50 with red light, normoxia, red 633 nm, 100 J cm^–2",10 nM
same,EC50,[2]; [14],65100 nM
same,EC50,[2]; [15],0.018 nM
same,EC50,"[10]; read-out: EC50 range over repeats, green, normoxia",1.16 to 25.4 nM
same,EC50,"[10]; read-out: EC50 range over repeats, red, normoxia",10 to 46.2 nM
same,EC50,"[10]; read-out: EC50 range over repeats, visible, normoxia",0.0178 to 8.91 nM
same,EC50,"[10]; read-out: average dark EC50 across repeats, either oxygen condition (normoxia and hypoxia), <7% variation",62800 nM
same,EC50,"[10]; read-out: average normoxic EC50, green, normoxia, repeats",11.7 nM
same,EC50,"[10]; read-out: average normoxic EC50, red, normoxia, repeats",30.8 nM
same,EC50,"[10]; read-out: average normoxic EC50, visible, normoxia, repeats",1.62 nM
same,reduction of relative cell viability compared to dark,[11],14%
same,EC50,[12]; read-out: red EC50,9.44 nM
same,EC50,[12]; read-out: visible EC50,2.91 nM
same,PI Visible,"[13]; B16-F10, dark EC50/visible EC50",> 20 000 and > 10^4
same,EC50,"[13]; read-out: visible EC50, B16-F10, external validation",15 nM
